{"source": "ChEMBL document CHEMBL4017544", "about": "(J Med Chem, 2017)", "test": "Drug level in Wistar rat plasma treated with 1-Hydroxyl-2-cyano-3-(4-(methyl-L-glutaminate-N5-yl)-benzyloxy)-12-oxo-oleana-2(3),9(11)-dien-28-oic Acid Methyl Ester assessed as esterase-mediated metabolite formation at 100 uM after 8 hrs by HPLC analysis", "assay_type": "ADME", "how_it_was_run": "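Plasma, and kidney and liver homogenates in PBS, from three Wistar rats; substrate added at 100 μM at 37 °C; metabolite measured by HPLC every 60 min for 8 h; mean ± SD of three experiments.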"}
{"compound": "COC(=O)[C@]12CCC(C)(C)C[C@H]1[C@H]1C(=O)C=C3[C@@]4(C)[C@@H](O)C(C#N)=C(OCc5ccc(NC(=O)CC[C@H](N)C(=O)O)cc5)C(C)(C)[C@@H]4CC[C@@]3(C)[C@]1(C)CC2", "values": [{"measurement": "Drug metabolism", "result": "Metabolite_Detected"}]}
